Measured values of several laboratories.
Each line is one published result; the experiments were not run side by side.
Organism: Staphylococcus aureus
Read-out: microbial growth

SMILES | method | strain | tested at | time | inhibition zone [mm]
CC(C)c1nn(-c2nc3ccccc3s2)c2c1C(=O)c1ccccc1-2 | well diffusion | NCIM5021 | 125 µg/mL |  | 10
N#Cc1c(-c2ccc(Cl)cc2)nc2n(c1=O)NC(c1ccccc1O)N2C(Cc1c[nH]c2ccccc12)C(=O)O (stereo not shown) |  | ATCC25923 | 10 µg/mL | 24 h | 18
COc1cc(C=Cc2cc(-c3ccc(N(C)C)cc3)nc(O)n2)ccc1O | disc diffusion | ATCC29213 | 500 µg/mL |  | 6.33
CC(C(=O)O)N1C2=NC(c3ccc(Cl)cc3)C3=C(OC(C)(C)OC3=O)N2NC1(C)c1ccccc1O (stereo not shown) |  | ATCC25923 | 10 µg/mL | 24 h | 10
[H]/N=C(/N)N[C@H]1[C@H](O)[C@@H](O)[C@H](O[C@@H]2O[C@@H](C)[C@](O)(C=O)[C@H]2O[C@@H]2O[C@@H](CO)[C@H](O)[C@@H](O)[C@@H]2NC)[C@@H](N/C(N)=N\[H])[C@@H]1O | well diffusion | NCIM5021 | 125 µg/mL |  | 20
CC(=O)C1=C(C)N2NC(c3ccccc3O)N(C(Cc3c[nH]c4ccccc34)C(=O)O)C2=NC1c1ccc(Cl)cc1 (stereo not shown) |  | ATCC25923 | 10 µg/mL | 24 h | 19
CC(C)Cc1nn(-c2nc3ccc(Cl)cc3s2)c2c1C(=O)c1ccccc1-2 | well diffusion | NCIM5021 | 1000 µg/mL |  | 11
COc1cc(C=CC(=O)CC(c2ccc([N+](=O)[O-])cc2)n2ccnc2)ccc1O (stereo not shown) | disc diffusion | ATCC29213 | 500 µg/mL |  | 7
CN[C@H](CC(C)C)C(=O)N[C@H]1C(=O)N[C@@H](CC(N)=O)C(=O)N[C@H]2C(=O)N[C@H]3C(=O)N[C@H](C(=O)N[C@H](C(=O)O)c4cc(O)cc(O)c4-c4cc3ccc4O)[C@H](O)c3ccc(c(Cl)c3)Oc3cc2cc(c3O[C@@H]2O[C@H](CO)[C@@H](O)[C@H](O)[C@H]2O[C@H]2C[C@](C)(N)[C@H](O)[C@H](C)O2)Oc2ccc(cc2Cl)[C@H]1O | disc diffusion | ATCC29213 | 15.6 µg/disc | 24 h | 16
CC(C(=O)O)N1c2nc(-c3ccc(Cl)cc3)c(C#N)c(=O)n2NC1c1ccccc1O (stereo not shown) |  | ATCC25923 | 10 µg/mL | 24 h | 14
CC1(C)S[C@@H]2[C@H](NC(=O)[C@H](N)c3ccc(O)cc3)C(=O)N2[C@H]1C(=O)O | disc diffusion | ATCC29213 | 500 µg/mL |  | 10.8
Cc1ccc2nc(-n3nc(C)c4c3-c3ccccc3C4=O)sc2c1 | well diffusion | NCIM5021 | 250 µg/mL |  | 11
Cc1cc(N)c2ccccc2[n+]1CCCCCCCCCC[n+]1c(C)cc(N)c2ccccc21 | disc diffusion |  | 50 µg/disc |  | 9
O=C(O)c1cn(C2CC2)c2cc(N3CCNCC3)c(F)cc2c1=O | disc diffusion |  | 100 µg/mL | 24 h | 24
COc1ccc2nc(-n3nc(CC(C)C)c4c3-c3ccccc3C4=O)sc2c1 | well diffusion | NCIM5021 | 1000 µg/mL |  | 13
CCOC(=O)C1=C(C)N2NC(c3ccccc3O)N(C(Cc3c[nH]c4ccccc34)C(=O)O)C2=NC1c1ccc(Cl)cc1 (stereo not shown) |  | ATCC25923 | 10 µg/mL | 24 h | 19
COc1cc(C=CC(=O)CC(c2ccc(N(C)C)cc2)n2ccnc2)ccc1O (stereo not shown) | disc diffusion | ATCC29213 | 500 µg/mL |  | 10.7
CC(C)Cc1nn(-c2nc3ccc(Br)cc3s2)c2c1C(=O)c1ccccc1-2 | well diffusion | NCIM5021 | 125 µg/mL |  | 11
CC(=O)C1=C(C)N2NC(C)(c3ccccc3O)N(C(C)C(=O)O)C2=NC1c1ccc(Cl)cc1 (stereo not shown) |  | ATCC25923 | 15 µg/mL | 24 h | 17
